SR-BI DiI-HDL act: SR-BI HDL lipid transfer activation. CHO ldlA[mSR-BI] cells, DiI-HDL uptake fluorescence, 3 h; 100 = double the neutral-control signal. hit rate 0.096% among 320,000. activation, % at 12.5 µM;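 active means mean replicate activation of at least 60% and every replicate at or above 60%; inconclusive means mean or all-replicate condition met, but not both; inactive means mean below 60% and not all replicates reaching 60%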
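Material: SR-BI-overexpressing, LDLR-lacking CHO cells | Dosing: Single compound concentration, delivered by pin transfer | Probe or stimulus: Labelled HDL, 10 µg/mL | Signal: Bottom-read cell fluorescence after medium removal, ex 550/em 595 nm | Schedule: 3 h, 37 °C | Evaluation: HDL uptake via cellular fluorescence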
A1 inh: inhibitors of the anti-apoptotic protein A1, read as caspase activation. MEF A1-2A-BIM cells, Caspase-Glo 3/7 luminescence, 3 h; percent of clofoctol response, vehicle zero. caspase activation, % (test concentration not listed). hit rate 0.066% among 330,000;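 active means over half of replicate activation scores above 10%, or exactly half above 10 with the replicate mean above 10; inconclusive means replicate mean below 10 yet half the replicates above 10; inactive means over half of replicates below 10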
TAG inh: inhibitors of triacylglycerol accumulation; AID 651582; inhibition, % at 12.5 µM; H9c2 cells, Nile Red lipid (TAG) fluorescence; cells loaded with 200 µM oleic acid; hit rate 0.66% among 230,000;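 active means pattern-corrected inhibition of lipid staining of at least 50% with the nuclear-stain viability signal not falling by more than 50%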
Vif inh: blocks HIV Vif function. inhibition, % at 7.49 µM. hit rate 0.35% among 340,000. HEK293T cells, Vif self-association by quenched fluorescence, imaging, 24 h; in the data active means inhibition above about 50%, passing the limit was not always enough; inconclusive means no clear call, values can overlap the other calls; inactive means below about 31%
SR-BI HDL uptake: blocks mouse SR-BI lipid uptake from DiI-HDL; inhibition, % at 12.5 µM; Q61009; AID 488896; hit rate 0.96% among 320,000; ldlA[mSR-BI] CHO cells, DiI-HDL uptake fluorescence, 3 h;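 active means mean replicate inhibition of at least 70% and a set share of replicates each scoring 70 or more; inconclusive means meets just one of the two criteria; inactive means fails both criteria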
Target sequence (Q61009 whole entry, looked up): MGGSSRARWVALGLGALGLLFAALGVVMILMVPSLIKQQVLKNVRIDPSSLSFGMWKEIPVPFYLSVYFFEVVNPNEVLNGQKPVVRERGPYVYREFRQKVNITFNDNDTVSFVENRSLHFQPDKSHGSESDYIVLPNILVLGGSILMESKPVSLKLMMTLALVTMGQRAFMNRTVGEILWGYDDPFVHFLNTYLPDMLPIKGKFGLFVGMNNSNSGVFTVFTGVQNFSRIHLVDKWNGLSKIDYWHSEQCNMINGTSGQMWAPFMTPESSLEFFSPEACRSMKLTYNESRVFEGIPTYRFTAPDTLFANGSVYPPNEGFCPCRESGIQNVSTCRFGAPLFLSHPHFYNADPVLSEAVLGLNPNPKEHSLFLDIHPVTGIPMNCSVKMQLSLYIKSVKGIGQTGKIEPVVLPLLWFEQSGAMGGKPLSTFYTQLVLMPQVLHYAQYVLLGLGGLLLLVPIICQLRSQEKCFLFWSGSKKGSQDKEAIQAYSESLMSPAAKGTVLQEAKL
Of the large screens only hits and unclear results are named; the others gave an inactive call. Rows were chosen to be rich in hits. Some 1.6% of all compounds tested hit in one or more screens of this group.

Cc1ccc(NC(=O)c2cnc(N3CCN(c4ccccn4)CC3)c3ccccc23)c(Br)c1	SR-BI HDL uptake 77.8 (no result: TAG inh)
Cn1cc([N+](=O)[O-])c(C(=O)Nc2nc(-c3ccc(Cl)cc3)cs2)n1	none
O=C(NCCn1cc(SCc2ccc(F)cc2)c2ccccc21)c1c(F)cccc1F	none
Cc1c(C(=O)N2CCCCC2)sc(NC(=O)C(C)C)c1C#N	none (no result: TAG inh)
COc1cccc(C(=O)NCCCNC(=O)c2cccnc2)c1	Vif inh 87 (no result: TAG inh)
CC1=CC(=O)C=C(C)C1=NOS(=O)(=O)c1ccccc1	SR-BI HDL uptake 111.6 (no result: A1 inh)
CNC(=S)N/N=C/c1cn(CCOc2cccc(OC)c2)c2ccccc12	SR-BI HDL uptake 80 (no result: TAG inh)
NC(=O)c1cc(NC(=O)c2ccc(NS(=O)(=O)c3cccs3)cc2)cc(C(N)=O)c1	none
COc1ccc(Nc2c([N+](=O)[O-])ccc3c2=NC2(CCCCC2)N=3)cc1	SR-BI HDL uptake 86
O=C(Nc1ccccc1N1CCCC1)c1ccccc1F	none (no result: TAG inh)
C/C(=N\NC(N)=S)c1ccc2c(c1)OCCO2	SR-BI HDL uptake 76
O=C(Nc1nc(-c2ccccc2)cs1)c1ccc(N2CCOCC2)c([N+](=O)[O-])c1	SR-BI HDL uptake 79 (no result: TAG inh)
Cc1cccc2cc(CN(CC3CCCO3)C(=O)NC3CCCCC3)c(=O)[nH]c12 (configuration not stated)	Vif inh 68
Cc1onc(-c2ccccc2)c1C(=O)N=C(N)c1ccc(C(F)(F)F)cc1	none
COc1ccc(OC)c2c1sc(=NC(=O)C(C)(C)C)n2C	none
CCC(C)c1ccccc1NC(=O)CN1CCN(C/C=C/c2ccccc2)CC1 (configuration not stated)	none
Cc1ccnc(N/C=C(\C#N)c2nc(-c3cccc(Br)c3)cs2)c1	Vif inh 91 (no result: TAG inh)
CC(C)N1CCc2c(sc(NC(=O)c3cc4cc([N+](=O)[O-])ccc4s3)c2C(N)=O)C1	Vif inh 80 (no result: A1 inh)
CCOc1ccc(NC(=O)CN(C)C(=O)c2ccccc2OCCOc2ccccc2)cc1OCC	SR-BI HDL uptake 82
COc1ccc(NC(=O)Nc2nc(C(N)C3CCCCC3)cs2)cc1 (configuration not stated)	none (no result: SR-BI DiI-HDL act, A1 inh, SR-BI HDL uptake)
COc1ccccc1N(CC(=O)N1CCCC1)S(=O)(=O)c1cc([N+](=O)[O-])ccc1Cl	none
CCN1C[C@@H]2[C@@H]3C(=O)N(C)C(=O)[C@@H]3[C@](C)(C1=O)N2C(=O)c1ccc(C(F)(F)F)cc1	none (no result: A1 inh)
O=C(/C=C/c1ccco1)Oc1cc(Br)cc(/C=N/NC(=O)c2ccccc2O)c1	SR-BI HDL uptake 133.7 (no result: TAG inh)
Cn1c(SCC(=O)N2CCCC2=O)nc2ccccc21	none
c1ccc(-n2nnc3ccccc32)cc1	none
O=C(COC(=O)c1ccc(Cl)c(S(=O)(=O)NCc2ccccc2)c1)NC1CC1	Vif inh 77
COc1ccc(CCN2CC(C(=O)NCc3cccc4[nH]ccc34)CCC2=O)cc1 (configuration not stated)	none
COc1ccc(CN2CCN(C(=O)c3cc(-c4cccnc4)nc4ccc(Cl)cc34)CC2)c(OC)c1OC	none
Cc1ccc(NC(=O)C(=Cc2ccc(C(=O)O)cc2)C(=O)Nc2ccc(C)cc2C)c(C)c1	TAG inh 55.8 (no result: SR-BI DiI-HDL act, SR-BI HDL uptake)
Clc1ccc(Oc2nc(N3CCOCC3)nc(N3CCOCC3)n2)cc1	none
Cn1c(=O)c2cc(NC(=O)NCc3ccc(F)cc3)ccc2n1C	none (no result: SR-BI DiI-HDL act, A1 inh, SR-BI HDL uptake)
O=C(Nc1ccc(F)cc1)c1ccc(S(=O)(=O)N2CCOCC2)o1	Vif inh 53 (no result: SR-BI DiI-HDL act, SR-BI HDL uptake)
Cc1ccc(N2CC(C(=O)Nc3cccc(S(=O)(=O)N4CCOCC4)c3)CC2=O)cc1 (configuration not stated)	none (no result: SR-BI DiI-HDL act, A1 inh, SR-BI HDL uptake)
Cc1ccccc1C(=O)N/N=C/c1cccc2ccccc12	none (no result: TAG inh)
CCOC(=O)c1cnc2c(cnn2C)c1NCc1ccc(OC)cc1	SR-BI HDL uptake 79
Cc1ccc(NC(=O)c2ccc(OCc3c(C)noc3C)cc2)cc1C	SR-BI HDL uptake 89.2
CCN1C(=O)/C(=C/C=C2/Sc3ccccc3N2CCO)SC1=S	none
O=C(O)c1ccc(-c2nc(-c3cccc(C(F)(F)F)c3)cs2)cc1	Vif inh 59 (no result: A1 inh, TAG inh)
CC1=CC(C)(C)Nc2ccc(OC(=O)CN3C(=O)c4ccccc4C3=O)cc21	TAG inh 52
COc1ccc(C(=O)N/N=C/c2sc3ccccc3c2O)cc1	SR-BI HDL uptake 120.0 (no result: TAG inh, Vif inh)
CCN1CC=C2C(C1)C(c1ccc(Cl)s1)C(C#N)=C(N)C2(C#N)C#N (configuration not stated)	Vif inh 87
COc1ccc(-n2nc(C(=O)NCC(=O)N3CCN(c4ccc(F)cc4)CC3)c3ccccc3c2=O)c(OC)c1	none (no result: TAG inh)
CCN(CC)CC(C)CNC(=O)CC(C(=O)N1CCc2ccccc21)n1ccnc1 (configuration not stated)	Vif inh 123 (no result: TAG inh)
CN1/C(=C\C=O)C(C)(C)c2ccccc21	none
CCOC(=O)c1c(CSC(=N)N)n(C)c2cc(Br)c(OC(C)=O)cc12	none
COc1cc(S(=O)(=O)NCc2ccncc2)c(OC)cc1C	Vif inh 51 (no result: TAG inh)
Cc1c(CN(C)C(=O)/C=C/c2ccc([N+](=O)[O-])cc2)cnn1C	none (no result: TAG inh)
CC(=O)Nc1c2c(nn1-c1ccccc1)CSC2	none (no result: TAG inh)
CCCc1nnc(SCC(=O)N2CCCC(C)C2)n1CCOC (configuration not stated)	none
COc1cc(OC)cc(C(=O)N(CN2CCCC2=O)c2ccccc2OC)c1	Vif inh 54 (no result: TAG inh)
Cc1ccccc1NC(=O)c1nc(S(C)(=O)=O)ncc1Cl	TAG inh 68
Cc1cc(NC(=O)NC2(C(F)(F)F)Oc3ccc(Cl)cc3O2)no1 (configuration not stated)	Vif inh 105 (no result: TAG inh)
O=c1nc(N/N=C/c2c[nH]c3ccccc23)cn[nH]1	none (no result: SR-BI DiI-HDL act, SR-BI HDL uptake)
CC(C)(C(=O)N1CCC1(C)C(=O)NS(=O)(=O)c1cccc(C#N)c1)c1ccccc1 (configuration not stated)	none (no result: SR-BI DiI-HDL act, A1 inh, SR-BI HDL uptake)
CCn1nc(C)c(CN2CCC(n3nccc3NC(=O)c3ccc4c(c3)OCO4)CC2)c1C	none
COc1ccc(OCC(=O)Nc2ccc3c(c2)nc(CCN2CCN(c4ccccn4)CC2)n3C)cc1	none (no result: SR-BI DiI-HDL act, A1 inh, SR-BI HDL uptake)
COc1cc(C(=O)N=c2sc3c(C)ccc(OC)c3n2C)cc(OC)c1OC	SR-BI HDL uptake 78
O=C(c1ccc(NS(=O)(=O)c2cccc([N+](=O)[O-])c2)cc1)N1CCN(C(=O)c2ccco2)CC1	SR-BI DiI-HDL act 63
COc1ccc(NC(=O)c2ccc(Cl)nc2)cc1S(=O)(=O)N1CCOCC1	none
COC(=O)COc1c(/C=C\c2nc(O)c([N+](=O)[O-])c(=O)[nH]2)cccc1OC	SR-BI HDL uptake 75
O=C(CSC1=NNC(c2ccccn2)S1)Nc1ccccc1 (configuration not stated)	none
COc1ccc(Cl)cc1NC(=S)NC1CCCC1	none (no result: TAG inh)
